# Most compounds without a hit are left out; they make up all but 4.6% or so of the library.
# TAAR1 antag: human TAAR1 antagonism. Q96RJ0. CHO RD-HGA16 TAAR1, Fluo-8 calcium fluorescence, antagonist. inhibition, % at 3 µM. hit rate 1.5% among 360,000;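 active means inhibition above a per-plate cutoff, the mean inhibition of test compounds on that plate plus 3 SD, cut at about 49% in these data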;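 further: 0% = DMSO plus EC80 beta-PEA response and 100% = DMSO alone without agonist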
#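 Test system – hTAAR1-expressing CHO RD-HGA16 cells, Gα16-coupled · Also added – β-PEA at EC80 concentration, post-compound challenge · Compound – 3 µM, single point · Incubation – dye loading 75 min at 37 °C, then 30 min room temperature · Measured by – Fluo-8 intracellular calcium dye fluorescence, real-time kinetic reads · Benchmarks – vehicle and agonist controls · Replicates – singlicate, one well per test compound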
# GPR7 antag: antagonists of human GPR7 (neuropeptides B/W receptor 1); P48145; GPR7-expressing cells, fluorescence antagonist assay; inhibition, % at 4.4 µM; hit rate 1.1% among 290,000; AID 1861; in the data active means inhibition above about 16%, passing the limit was not always enough;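 further: cells stimulated with the agonist NPW; 0% = agonist with vehicle and 100% = vehicle without agonist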
# Target sequence (P48145 whole entry, looked up): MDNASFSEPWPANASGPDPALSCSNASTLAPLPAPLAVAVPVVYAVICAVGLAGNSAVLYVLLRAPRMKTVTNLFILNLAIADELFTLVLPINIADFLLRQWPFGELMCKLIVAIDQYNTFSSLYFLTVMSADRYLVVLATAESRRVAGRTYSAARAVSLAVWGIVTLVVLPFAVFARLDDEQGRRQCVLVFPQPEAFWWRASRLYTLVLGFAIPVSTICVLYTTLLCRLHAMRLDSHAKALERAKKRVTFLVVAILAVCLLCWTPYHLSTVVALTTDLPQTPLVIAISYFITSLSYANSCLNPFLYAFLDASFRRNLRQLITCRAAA
# OX1R antag-1: OX1R (human) antagonism. AID 485270. OX1R-expressing cells, FRET antagonist read-out. hit rate 1.8% among 330,000. O43613. inhibition, % at 6.6 µM; in the data active means inhibition mostly above about 38%, no sharp cut-off; inactive means mostly below about 40%;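 further: 0% = agonist challenge alone and 100% = reference antagonist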
# CHO parental Ca: counter-screen for OX1R antagonists: effect in parental CHO cells. parental CHO-K1, ATP-induced calcium, Fluo-8 fluorescence. inhibition, % at 5.6 µM. hit rate 0.63% among 330,000;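 active means inhibition above that plate's mean sample inhibition plus 3 SD, cut at about 26% in these data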;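 further: 0% = ATP-challenged DMSO wells and 100% = DMSO wells without ATP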
#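 material = parental CHO cells | also added = ATP as calcium-mobilizing challenge | dosing = single point at 5.6 µM | detection = intracellular calcium via Fluo-8 no-wash fluorescent dye | read-out = % inhibition | benchmarks = low control ATP plus DMSO, high control DMSO only | repeats = one well per compound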
# TAAR1 ag: agonists of human TAAR1 | Q96RJ0 | CHO RD-HGA16 TAAR1, Fluo-8 calcium fluorescence; vehicle wells 0%, saturating PEA agonist 100% | activation, % at 3 µM | hit rate 0.99% among 360,000;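 active means activation above the mean activation of all test compounds in the run plus 3 SD, cut at about 38% in these data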
#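 Assay system – CHO-derived RD-HGA16 cells with stable Gα16 and human TAAR1 · Compound dosing – one-point dosing at 3 µM (nominal) · Incubation – 17-24 h seeding, 75 min 37 °C dye, 30 min RT · Measured by – kinetic Fluo-8 calcium fluorescence · Control set – DMSO vehicle as 0%, PEA at EC100 as 100% · Repeats – single well for each compound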
# OX1R antag-2: antagonists of human orexin 1 receptor; O43613; CHO/OX1R cells, Fluo-8 calcium fluorescence, orexin A; inhibition, % at 5 µM; hit rate 0.43% among 330,000; AID 434989;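 active means inhibition above its plate's threshold, mean inhibition of all tested compounds on the plate plus 3 SD, cut at about 37% in these data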;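 further: 0% = orexin A challenge wells and 100% = SB-334867-A antagonist wells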
# An asterisk follows results filed as active; . = no result shown.
SMILES,TAAR1 antag,GPR7 antag,OX1R antag-1,CHO parental Ca,TAAR1 ag,OX1R antag-2
CC(C)NC(=O)c1sc2nc3c(c(-c4cccs4)c2c1N)CN(C)CC3,-23,2,60*,-5,1,-25
CC(C)(C)C(=O)/C(=C\c1ccc([N+](=O)[O-])cc1)n1cncn1,.,17,101*,23,.,14
Cc1ccc(C(=O)N/C(=C\c2ccco2)C(=O)NCCc2c[nH]c3ccccc23)cc1,7,-10,36,-11,1,5
COC(=O)c1ccc(/C=N/OCC(=O)NCCc2ccc(OC)c(OC)c2)cc1,-8,-4,45*,-14,20,2
O=C(CSc1ccccc1)Nc1ccc(Cl)c(S(=O)(=O)N2CCOCC2)c1,13,.,40*,-10,7,12
CCNc1cc(Nc2c(C)n(C)n(-c3ccccc3)c2=O)c([N+](=O)[O-])c2nonc12,11,-14,39,-2,0,2
CCc1c(C(C)S(=O)(=O)c2ccccc2)[nH]c(=O)n1CC (stereo unspecified),0,-12,21,-3,3,-7
COc1ccc(N(CC(=O)NCCC2=CCCCC2)S(=O)(=O)c2ccccc2)c(OC)c1,6,17,62*,-37,-2,-31
COc1ccc(C(=O)COC(=O)CNC(=O)c2cccc(OC(F)F)c2)cc1,2,1,3,-13,-2,4
COc1ccc(OC)c2sc(N3CCN(C(=O)c4ccc([N+](=O)[O-])s4)CC3)nc12,21,.,46*,4,6,1
Cc1ccc(C(=O)N[C@H](C(=O)OCc2cc(=O)n3c(n2)sc2ccccc23)C(C)C)cc1,38,-13,21,-40,4,-17
O=[N+]([O-])c1ccc2[nH]c(O)c(N=NC(=S)NCC3CCCO3)c2c1 (stereo unspecified),-7,0,20,-2,-2,1
N/C(CN1CCCC1=O)=N\OC(=O)c1ccc(Cl)c(Cl)c1,-2,-1,24,-11,2,-16
COC(=O)c1cn(CCOc2ccc(C)cc2)c2ccccc12,1,-8,8,-19,5,-25
O=[N+]([O-])c1cc(C=Nc2ccc3ccccc3c2)ccc1Br,15,-5,64*,-9,-1,0
O=[N+]([O-])c1cc(NCCO)c(N2CCCCCC2)c2nonc12,-6,-6,46*,-4,1,-21
C#Cc1ccc([C@@H]2C=C(C(=O)O)O[C@H](OCc3ccc(CO)cc3)C2)cc1,-3,-6,26,-15,9,-16
CN(C)c1ccc(C(C(=O)NCC2CCCO2)N(C(=O)c2snc(C(N)=O)c2N)c2ccc3c(c2)OCO3)cc1 (stereo unspecified),22,1,32,-8,13,-19
CC(C)c1nc2c(s1)CCc1onc(-c3ccc(Cl)cc3)c1-2,-10,.,17,3,10,-9
COc1cccc(C(=O)C2CCCN(Cc3cn(CC(N)=O)c4ccccc34)C2)c1 (stereo unspecified),15,-5,37,-11,3,-14
COc1ccc(CN(C)C(=O)c2cc(S(=O)(=O)NCc3ccccc3)ccc2C)c(OC)c1,40,.,33*,1,6,10
O=C(CSc1ccc2ccccc2c1)NCCc1ccc(O)c(O)c1,6,13,21,-12,4,-3
O=C(O)c1cnn2c(C(F)(F)F)cc(-c3ccco3)nc12,-3,-5,49*,1,2,-4
CCOC(=O)C1=C(CSc2nc3ccccc3s2)NC(=O)NC1c1cc(C)ccc1C (stereo unspecified),1,-4,49*,-29,-1,27
O=[N+]([O-])c1ccc(Sc2ccccn2)nc1,-33,-3,73*,2,0,0
SMILES,TAAR1 antag,GPR7 antag,OX1R antag-1,CHO parental Ca,TAAR1 ag,OX1R antag-2
CCN(c1ccccc1)S(=O)(=O)c1ccc(C(=O)N(C)Cc2cccs2)cc1,49*,.,13,2,11,10
Cc1cc(C)c2sc(N(CCCN(C)C)C(=O)c3ccc(S(=O)(=O)N(C)C4CCCCC4)cc3)nc2c1,19,.,20,-6,41*,-26
CC(=O)Nc1ccc(NC(=O)CN(c2ccc(C(C)C)cc2)S(=O)(=O)c2ccccc2)cc1,-32,-14,12,-22,7,-12
O=S(=O)(c1cccc2cccnc12)n1cnc2ccccc21,-4,12*,22,-12,3,-17
N#Cc1cc([N+](=O)[O-])ccc1NC(=O)CSc1n[nH]c(=O)[nH]c1=O,7,.,45*,-13,0,-13
COCC(=O)Nc1nnc(SCC(=O)N2CCCCC2)s1,6,-7,14,-2,8,-6
Cc1ccc(C)c(OCC(=O)NNC(=O)C2CC2)c1,-15,1,-2,-7,1,-4
Cc1ccc(N=C(NOCc2ccc(Cl)cc2Cl)c2nonc2N)c(C)c1,57*,21,2,-15,5,0
CCC(C(=O)OCn1nnc2ccccc2c1=O)c1ccccc1 (stereo unspecified),4,-11,11,-15,3,-17
COc1ccc(F)cc1C(=O)C1CCCN(Cc2cccn2-c2ccccn2)C1 (stereo unspecified),9,19*,8,-27,5,-18
Cc1ccccc1NC(=S)NC(=O)COc1ccccc1C,21,-44,17,-22,-1,-26
O=c1c2ccccc2[nH]c(=S)n1C1CCCCC1,26,6,-3,11,40*,-19
CCOc1ncccc1C(=O)Nc1cccc(-c2nc3cccnc3s2)c1,47,-11,68*,-18,7,8
Cc1cc(C)cc(N(CC(=O)NCc2ccc(F)cc2)C(=O)c2snc(C(N)=O)c2N)c1,17,2,9,-15,41*,-23
CCOc1ccc(NC(=O)Cn2sc3nc(C)cc(C)c3c2=O)cc1,.,-10,5,46*,.,52*
CON(C)c1nc(OCC#N)nc(N(C)C)n1,-20,-7,11,-3,2,-12
COc1ccc(NC(=O)CS(=O)(=O)Cc2ccccc2)c([N+](=O)[O-])c1,-4,-5,50*,-18,0,-27
Cc1sc2nc3ccc(N4CCCCC4)nn3c(=O)c2c1C,-27,-5,76*,-23,4,-14

# High-throughput results (PubChem BioAssay)
